The source made the active and inactive calls. The rule behind the calls is not given here.
How the values were obtained:
Leishmania infantum = experiment: Antileishmanial activity against Leishmania infantum MHOM/MA (BE)/67 amastigotes infected in primary peritoneal mouse macrophages after 120 hrs by giemsa staining-based microscopic analysis; assay type: functional, organism-based; settings: MHOM/MA (BE)/67, 120 h
[1] = Cytotoxicity against human MRC5 SV2 cells after 72 hrs by resazurin dye-based fluorimetric analysis; assay type: cell-based; settings: MRC-5 SV2, 72 h
Plasmodium falciparum = experiment: Antiplasmodial activity against chloroquine-resistant Plasmodium falciparum K1 infected in human erythrocytes after 72 hrs by Malstat reagent-based spectrophotometric analysis; assay type: functional, organism-based; settings: K1, 72 h
Peritoneal macrophage = experiment: Cytotoxicity against mouse primary peritoneal macrophages after 72 hrs by resazurin dye-based fluorimetric analysis; assay type: cell-based
[2] = tested on: Trypanosoma brucei brucei; experiment: Antitrypanosomal activity against suramin-sensitive Trypanosoma brucei brucei Squib 427 after 72 hrs by resazurin dye-based fluorimetric analysis; assay type: functional, organism-based; settings: Squib 427, 72 h
Trypanosoma cruzi = experiment: Antitrypanosomal activity against nifurtimox-sensitive Trypanosoma cruzi Tulahuen CL2 infected in human MRC5 SV2 cells assessed as reduction in parasite burden after 168 hrs by CPRG and Nonidet based spectrophotometric analysis; assay type: functional, organism-based; settings: Tulahuen CL2, MRC-5 SV2, 168 h
[3] = Drug metabolism in mouse liver microsomes assessed as CYP450 mediated compound […] by measuring parent compound remaining at 5 uM after 15 mins in presence of NADPH by UPLC/MS/ESI analysis; assay type: ADME; settings: read-out: Stability
[4] = Drug metabolism in human plasma assessed as parent compound remaining after 60 mins by UPLC/MS/ESI analysis; assay type: ADME, cell-free; settings: read-out: Stability
[5] = Drug metabolism in mouse liver microsomes assessed as UGT mediated compound […] by measuring parent compound remaining at 5 uM after 30 mins in presence of UDPGA by UPLC/MS/ESI analysis; assay type: ADME; settings: 0.5 h
Summary of the method: (§1)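 Metabolic stability was run with mouse liver microsomal fraction (S9) and read as percent parent compound remaining over incubation time. Diclofenac served as the reference compound.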

[6] = Drug metabolism in human liver microsomes assessed as CYP450 mediated compound […] by measuring parent compound remaining at 5 uM after 15 mins in presence of NADPH by UPLC/MS/ESI analysis; assay type: ADME; settings: read-out: Stability
[7] = Drug metabolism in mouse liver microsomes assessed as UGT mediated compound […] by measuring parent compound remaining at 5 uM after 15 mins in presence of UDPGA by UPLC/MS/ESI analysis; assay type: ADME; settings: 0.25 h; summary of the method: as §1
[8] = Drug metabolism in human plasma assessed as parent compound remaining after 30 mins by UPLC/MS/ESI analysis; assay type: ADME, cell-free; settings: read-out: Stability
[9] = Drug metabolism in human liver microsomes assessed as CYP450 mediated compound […] by measuring parent compound remaining at 5 uM after 60 mins in presence of NADPH by UPLC/MS/ESI analysis; assay type: ADME; settings: read-out: Stability
[10] = Drug metabolism in human liver microsomes assessed as UGT mediated compound […] by measuring parent compound remaining at 5 uM after 60 mins in presence of UDPGA by UPLC/MS/ESI analysis; assay type: ADME; settings: read-out: Stability
[11] = Drug metabolism in human plasma assessed as parent compound remaining after 1440 mins by UPLC/MS/ESI analysis; assay type: ADME, cell-free; settings: 24 h
Summary of the method: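 Compound incubated in human plasma for 24 h at 37 °C, and the fraction of parent compound remaining was determined.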

[12] = Drug metabolism in human plasma assessed as parent compound remaining after 15 mins by UPLC/MS/ESI analysis; assay type: ADME, cell-free; settings: read-out: Stability
[13] = Drug metabolism in mouse liver microsomes assessed as UGT mediated compound […] by measuring parent compound remaining at 5 uM after 60 mins in presence of UDPGA by UPLC/MS/ESI analysis; assay type: ADME; settings: 1 h; summary of the method: as §1
[14] = Drug metabolism in mouse liver microsomes assessed as CYP450 mediated compound […] by measuring parent compound remaining at 5 uM after 60 mins in presence of NADPH by UPLC/MS/ESI analysis; assay type: ADME; settings: read-out: Stability
[15] = Drug metabolism in human liver microsomes assessed as UGT mediated compound […] by measuring parent compound remaining at 5 uM after 15 mins in presence of UDPGA by UPLC/MS/ESI analysis; assay type: ADME; settings: read-out: Stability
[16] = Drug metabolism in human liver microsomes assessed as UGT mediated compound […] by measuring parent compound remaining at 5 uM after 30 mins in presence of UDPGA by UPLC/MS/ESI analysis; assay type: ADME; settings: read-out: Stability
[17] = Drug metabolism in mouse liver microsomes assessed as CYP450 mediated compound […] by measuring parent compound remaining at 5 uM after 30 mins in presence of NADPH by UPLC/MS/ESI analysis; assay type: ADME; settings: read-out: Stability
[18] = Drug metabolism in human liver microsomes assessed as CYP450 mediated compound […] by measuring parent compound remaining at 5 uM after 30 mins in presence of NADPH by UPLC/MS/ESI analysis; assay type: ADME; settings: read-out: Stability
[19] = tested on: Trypanosoma brucei brucei; experiment: Antitrypanosomal activity against Trypanosoma brucei brucei Squib 427 infected in Swiss mouse assessed as mean survival days at 10 mg/kg, ip administered as single dose for 5 days; assay type: functional
Summary of the method: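 Acute mouse infection model with T. b. brucei. Dosing ran for 5 days after infection, orally or intraperitoneally, once or twice daily. Groups were 3 mice each, with vehicle-treated infected controls. The read-out was mean survival time in days, plus the number of survivors on day 14 post-infection.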

[20] = tested on: Trypanosoma brucei brucei; experiment: Antitrypanosomal activity against Trypanosoma brucei brucei Squib 427 assessed as reduction in parasite growth at 7 to 14 times IC50 after 18 to 48 hrs resazurin dye-based fluorimetric analysis; assay type: functional, organism-based
Summary of the method: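 In vitro time course of T. b. brucei growth in the presence of compound, with parasite growth expressed as % of control.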

[21] = tested on: Trypanosoma brucei brucei; experiment: Antitrypanosomal activity against Trypanosoma brucei brucei Squib 427 infected in Swiss mouse assessed as mouse survival at 10 mg/kg, ip administered as single dose for 5 days and measured on day 14 post infection; assay type: functional, organism-based
Summary of the method: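 Acute T. b. brucei mouse infection model. Dosing was PO or IP at 10–50 mg/kg, once (SID) or twice (BID) daily for 5 days after infection, with 3 mice per group. […] Read-outs were mean survival time and survivors on day 14 post infection.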

Compound `Cc1cc(C)c(Oc2nc(Nc3ccc(F)cc3)nc(N3CCCCC3)n2)c(C)c1` has an IC50 (Leishmania infantum) of 8.1 µM, an IC50 [1] greater than 64 µM and an IC50 (Plasmodium falciparum) of 5.4 µM. For the same compound, the IC50 (Peritoneal macrophage) was 32 µM, the IC50 [2] was 8.2 µM and the IC50 (Trypanosoma cruzi) was 2.4 µM.
In the case of `Cc1cc(Br)c(Nc2nc(N)nc(Nc3ccc(F)cc3)n2)c(Br)c1`, the IC50 (Leishmania infantum) is reported as greater than 64 µM, the IC50 [1] is reported as 6.7 µM and the IC50 (Plasmodium falciparum) is reported as greater than 64 µM. It also gave an IC50 (Peritoneal macrophage) greater than 64 µM, an IC50 [2] of 7.1 µM and an IC50 (Trypanosoma cruzi) greater than 64 µM.
With `Cc1cc(C)c(Oc2nc(N)nc(Oc3ccc(F)cc3)n2)c(C)c1` the IC50 (Leishmania infantum) was 8.1 µM, the IC50 [1] was greater than 64 µM and the IC50 (Plasmodium falciparum) was greater than 64 µM. For the same compound, the IC50 (Peritoneal macrophage) was 8 µM, the IC50 [2] was 4.3 µM and the IC50 (Trypanosoma cruzi) was greater than 64 µM.
Compound `Cc1cc(C)c(Oc2nc(N)nc(Nc3ccc(F)cc3)n2)c(C)c1` has a remaining at 0.25 h, 5 µM [3] of 22%, an IC50 (Leishmania infantum) greater than 64 µM and a remaining at 1 h [4] of 115%. For the same compound, the IC50 [1] was greater than 64 µM, the Stability [5] was 102% and the remaining at 0.25 h, 5 µM [6] was 53%. For the same compound, the IC50 (Plasmodium falciparum) was greater than 64 µM, the IC50 (Peritoneal macrophage) was greater than 64 µM and the Stability [7] was 94%. For the same compound, the remaining at 0.5 h [8] was 104%, the remaining at 1 h, 5 µM [9] was 13% and the remaining at 1 h, 5 µM [10] was 91%. It also gave an IC50 [2] of 0.3 µM, a Stability [11] of 151% and a remaining at 0.25 h [12] of 100%. It also gave a Stability [13] of 112%, a remaining at 1 h, 5 µM [14] of 0.3% and a remaining at 0.25 h, 5 µM [15] of 95%. The IC50 (Trypanosoma cruzi) was greater than 64 µM, the remaining at 0.5 h, 5 µM [16] was 118% and the remaining at 0.5 h, 5 µM [17] was 4%. For the same compound, the remaining at 0.5 h, 5 µM [18] was 33%.
`Cc1ccc(Oc2nc(N)nc(Nc3ccc(C#N)cc3)n2)cc1` gave an IC50 (Leishmania infantum) greater than 64 µM, an IC50 [1] greater than 64 µM and an IC50 (Plasmodium falciparum) greater than 64 µM. For the same compound, the IC50 (Peritoneal macrophage) was greater than 64 µM and the IC50 (Trypanosoma cruzi) was 8 µM.
`Nc1nc(Nc2ccc(F)cc2)nc(Sc2ccc(F)cc2)n1` gave an IC50 (Leishmania infantum) of 8.1 µM, an IC50 [1] greater than 64 µM and an IC50 (Plasmodium falciparum) greater than 64 µM. It also gave an IC50 (Peritoneal macrophage) of 8 µM, an IC50 [2] greater than 64 µM and an IC50 (Trypanosoma cruzi) of 6.9 µM.
`N#Cc1ccc(Nc2nc(N)nc(Nc3ccc(F)cc3)n2)cc1` showed an IC50 (Leishmania infantum) of 32.5 µM, an IC50 [1] greater than 64 µM and an IC50 (Plasmodium falciparum) of 26.4 µM. The IC50 (Peritoneal macrophage) was 32 µM, the IC50 [2] was 39.8 µM and the IC50 (Trypanosoma cruzi) was 9 µM.
For `Cc1ccc(Oc2nc(N)nc(Nc3ccccc3)n2)cc1`, the IC50 (Leishmania infantum) was 32.5 µM, the IC50 [1] was greater than 64 µM and the IC50 (Plasmodium falciparum) was greater than 64 µM. For the same compound, the IC50 (Peritoneal macrophage) was 32 µM, the IC50 [2] was 1.1 µM and the IC50 (Trypanosoma cruzi) was greater than 64 µM.
With `Cc1cc(C)c(Oc2nc(N)nc(Nc3c(F)cccc3F)n2)c(C)c1` the IC50 (Leishmania infantum) was 32.5 µM, the IC50 [1] was greater than 64 µM and the IC50 (Plasmodium falciparum) was greater than 64 µM. It also gave an IC50 (Peritoneal macrophage) of 32 µM, an IC50 [2] greater than 64 µM and an IC50 (Trypanosoma cruzi) greater than 64 µM.
In the case of `Cc1cc(C)c(Oc2ncnc(Nc3ccc(F)cc3)n2)c(C)c1`, the IC50 (Leishmania infantum) is reported as 10.8 µM, the IC50 [1] is reported as 8 µM and the IC50 (Plasmodium falciparum) is reported as 29.6 µM. For the same compound, the IC50 (Peritoneal macrophage) was greater than 64 µM, the IC50 [2] was 31.1 µM and the IC50 (Trypanosoma cruzi) was 7.9 µM.
`Cc1ccc(Nc2nc(N)nc(Nc3c(Br)cc(C)cc3Br)n2)cc1` showed an IC50 (Leishmania infantum) of 32.5 µM, an IC50 [1] of 8.1 µM and an IC50 (Plasmodium falciparum) greater than 64 µM. The IC50 (Peritoneal macrophage) was 32 µM, the IC50 [2] was 9.1 µM and the IC50 (Trypanosoma cruzi) was greater than 64 µM.
With `Cc1ccc(C(=O)Nc2ccc(S(=O)(=O)O)c3cc(S(=O)(=O)O)cc(S(=O)(=O)O)c23)cc1NC(=O)c1cccc(NC(=O)Nc2cccc(C(=O)Nc3cc(C(=O)Nc4ccc(S(=O)(=O)O)c5cc(S(=O)(=O)O)cc(S(=O)(=O)O)c45)ccc3C)c2)c1` [SURAMIN] the MST [19] was greater than 7 days, the Activity [20] was “Active” and the Activity [21] was “Active”.
`CC1CS(=O)(=O)CCN1/N=C/c1ccc([N+](=O)[O-])o1` (stereo not given) [NIFURTIMOX] showed an IC50 (Trypanosoma cruzi) of 0.9 µM.

— ChEMBL document CHEMBL4229376, “Optimization of the pharmacokinetic properties of potent anti-trypanosomal triazine derivatives” (Eur J Med Chem, 2018)
